MDM2 E3 inh = Mdm2 E3 ligase (human) inhibition; Q00987; cell-based MDM2 ubiquitination luciferase reporter, 2 h; 0 = plate control, 100 = twice control, blank-subtracted; signal enhancement, % at 5 µM; 210,000 compounds, 0.11% hits; AID 1230;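 active = signal enhancement of 30% or more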;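 note: luminescence tracks abundance of the self-degrading MDM2-luciferase fusion protein; higher signal means inhibition of MDM2 E3 ligase activity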
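Timing – 2 h compound exposure at 37 °C · Assay system – mammalian cells stably expressing self-ubiquitinating, self-degrading MDM2 E3–luciferase fusion · Amount – 2000 cells seeded into each well · Measure – % luminescence enhancement versus blank-corrected plate control mean · Measured by – SteadyLite luminescence, 15 min reagent step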
Rad51 HR inh = blocks human Rad51 in homologous recombination. Q06609. hRad51 DNA strand exchange, fluorescence dequenching. inhibition, % at 10 µM. 200,000 compounds, 0.085% hits. AID 1385;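 active = inhibition above 40% at the single screening dose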;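 note: 0% = DMSO control wells and 100% = blanks with heterologous ssDNA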
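Test system – preformed human Rad51 ssDNA filaments · Reagent – Donor/quencher-labelled 47-bp dsDNA substrate · Incubation – 37 °C 15-min filament assembly, 30-min compound preincubation, 15-min exchange · Signal – FRET fluorescence dequenching, excitation 485 nm, emission 520 nm · Read-out – percent inhibition from fluorescence, normalised to plate control and blank means · Benchmarks – plate control and blank wells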
NCF1 inh = p47phox (human) inhibition; 220,000 compounds, 0.53% hits; p47phox/p22phox peptide binding, fluorescence polarization, 2 h; AID 1274; inhibition, % at 24.7 µM;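 active = inhibition above about 30%, limit read from the data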;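 note: 0% = p47phox with labelled peptide and 100% = labelled peptide alone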
Target sequence (P14598 whole entry, looked up): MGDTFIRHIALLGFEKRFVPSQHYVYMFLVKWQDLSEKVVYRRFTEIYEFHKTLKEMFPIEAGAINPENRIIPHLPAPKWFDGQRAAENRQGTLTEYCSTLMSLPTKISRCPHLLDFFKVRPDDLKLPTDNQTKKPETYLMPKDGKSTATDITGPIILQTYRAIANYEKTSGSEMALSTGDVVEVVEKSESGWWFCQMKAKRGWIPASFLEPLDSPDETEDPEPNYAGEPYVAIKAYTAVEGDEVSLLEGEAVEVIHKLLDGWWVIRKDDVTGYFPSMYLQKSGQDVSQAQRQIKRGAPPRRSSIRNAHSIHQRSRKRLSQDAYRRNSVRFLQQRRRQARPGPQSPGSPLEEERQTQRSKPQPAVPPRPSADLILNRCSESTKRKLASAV
TbHK1 inh = T. brucei hexokinase 1 inhibition; recombinant TbHK1, G6PDH-coupled NADH A340; inhibition, % at 10 µM; 220,000 compounds, 0.11% hits; AID 1430;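 active = inhibition of 50% or more in the single-dose primary screen; inactive = inhibition below 50%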
An asterisk follows results filed as active; i = inactive; / = no result shown; + = active, no number. Sampled rows, rich in hits. Any-hit rate of the full collection: about 0.75%.

SMILES | MDM2 E3 inh | Rad51 HR inh | NCF1 inh | TbHK1 inh
CC(=O)c1cccc(CN2CCCC(CCC(=O)NCc3ccc(F)c(F)c3)C2)c1 (stereo not drawn) | 0 | 11 | -16 | -1
Cn1c(=O)c2c(nc(N3CCOCC3)n2C)n(C)c1=O | 0 | -3 | -18 | 5
COc1ccc(-c2cnnc(N/N=C/c3ccc(-c4ccc([N+](=O)[O-])cc4)o3)n2)cc1 | -18 | -13 | 60* | -31
CC#CCN1C(=O)N[C@@H](c2ccccc2)C(C(=O)OC)=C1C | / | -1 | / | /
CCCCCCCCCCCCCCCC[n+]1cccc(C(=O)N(CC)CC)c1 | -16 | 14 | 108* | 35
CC(C)/C=C1\CC/C(=C\c2ccc(N(C)C)cc2)C1=O | -10 | i | -116 | -1
O=C(COc1ccc(Br)cc1CNCCCN1CCOCC1)Nc1ccccc1 | 6 | 3 | -12 | 5
O=C(CN1C(=O)S/C(=C\c2ccc(Cl)cc2)C1=O)NNC(=O)c1ccccc1O | -9 | -2 | 49* | -1
COc1cccc(NC(=O)c2oc3ccccc3c2NC(C)=O)c1 | -2 | 112* | -7 | -9
COc1ccc(C)cc1NC(=S)NC12CN3CN(CN(C3)C1)C2 | -3 | 20 | -1 | 3
O=C1CCc2cc(S(=O)(=O)NC(C(=O)NCc3cccnc3)c3ccccc3)ccc2N1 (stereo not drawn) | -6 | -3 | 7 | -4
COc1ccc(C)cc1S(=O)(=O)N(C)CC(=O)NC1CCCCC1 | 30* | 13 | 0 | -4
COC(=O)COc1ccc(/C=N/NC(=O)c2ccc(N(Cc3ccccc3)S(C)(=O)=O)cc2)cc1 | -2 | 1 | 55* | 35
CCOC(=O)CNC(=O)C1CCCc2c1[nH]c1ccc(Cl)cc21 (stereo not drawn) | 5 | 4 | -1 | -7
Cc1sc(Cc2nc(O)cs2)nc1-c1ccccc1 | -9 | 6 | -36 | -6
Cc1ccc(C(=O)OCC(=O)Nc2ccccc2C(F)(F)F)cc1S(=O)(=O)N1CCOCC1 | 10 | -5 | -12 | -4
COc1nc(N/N=C/c2ccc(-c3cccc([N+](=O)[O-])c3)o2)nc(N2CCOCC2)n1 | -10 | -4 | 76* | -3
Cc1ccc(/C=N/Nc2ccnc3cc(Cl)ccc23)c(C)c1 | 0 | -9 | 47* | -1
O=C1C2C3C=CC(C2C(=O)N1c1ccccc1O)C1C2C(=O)N(c4ccccc4O)C(=O)C2C31 (stereo not drawn) | 0 | 4 | -4 | 1
CCOc1ccc(OCC)c(S(=O)(=O)NCc2ccc3c(c2)OCO3)c1 | -14 | 6 | 66* | 0
Cc1nc2ccccc2nc(=O)c1NNc1ccccc1 | / | / | 74* | -21
N#CC(=C=[N-])c1nc2ccccc2nc1-[n+]1cccc(NC(=O)c2ccccc2)c1 | -18 | -8 | 53* | -18
Cc1cccc(N2CCN(C(=S)Nc3ccc4nc(N5CCN(C)CC5)cc(C)c4c3)CC2)c1C | 2 | 25 | 44* | -19
COc1ccccc1NC(=O)COc1ccc(/C=N/NC(=O)CSCc2cc(C)cc(C)c2)cc1 | -1 | -6 | 34* | 6
CCOc1cccc2c1OC1(C)CC2NC(=O)N1Cc1ccccc1 (stereo not drawn) | -90 | -8 | 60* | 6
SMILES | MDM2 E3 inh | Rad51 HR inh | NCF1 inh | TbHK1 inh
Cc1cc(C)c(C(=O)O)c(CC(C)(C)C(=O)O)c1 | -16 | -15 | 3 | -6
Cc1cc(C(=O)N2CCN(C/C=C/c3ccccc3)CC2)cs1 | 5 | 2 | 54* | -4
c1ccc(CSC2=NNC(c3ccccn3)S2)cc1 (stereo not drawn) | 37* | 0 | -4 | -21
CN1C2=CC=CC=CC2=[N+](C)C12C([N+](=O)[O-])=CC(=[N+]([O-])[O-])C=C2[N+](=O)[O-] (stereo not drawn) | 7 | 4 | 61* | -17
CCCCCCCCCCCCCCCC[n+]1ccc(/C=N/O)cc1 | -20 | 9 | 97* | 47
CN1CCN(c2nc(-c3ccccc3)c3cc(Cl)ccc3n2)CC1 | -23 | 7 | -36 | -18
COc1ccc2nc(C)cc(SCC(=O)N/N=C/c3c(OC)ccc4ccccc34)c2c1 | -5 | -7 | 42* | 0
CC(=O)Nc1cc(C(=O)OC(C(=O)c2ccccc2)c2ccccc2)ccc1C (stereo not drawn) | -18 | / | 49* | -10
CC1(C)CC2CC(C)(CN2/C=C2/CCCCC2=O)C1 (stereo not drawn) | / | -7 | -36 | -14
COc1ccc(C(=O)N2CCSC2=S)cc1OC | -17 | -2 | -6 | -6
Cc1nc(N2CCN(C)CC2)c2sc(=S)n(C)c2n1 | -12 | 0 | 106* | -49
CCOC(=O)c1c(CSC(=N)N)n(-c2ccc(Br)cc2)c2cc(Br)c(OC(C)=O)cc12 | -9 | / | 93* | -2
COc1cc(C)c2c(c1C=O)Oc1c(c(C)c(O)c3c1C(O)OC3=O)OC2=O (stereo not drawn) | -12 | 47* | -4 | 6
COc1cccc(N(C(=O)Cn2nnc(-c3cccs3)n2)C(C(=O)NC2CCCCC2)c2ccncc2)c1 (stereo not drawn) | -4 | / | 46* | 13
O=C(CSc1nnc(CNC(=O)c2c(F)cccc2Cl)o1)Nc1ccc2c(c1)OCO2 | -15 | 10 | 31* | -2
COC(=O)c1ccc(OCC(O)Cn2nnc3ccccc32)cc1 (stereo not drawn) | -5 | -10 | -1 | -1
O=C1CN(c2cc(Cl)cc(Cl)c2)C(=O)CN1/N=C/c1cccnc1 | 77* | 7 | 0 | 1
O=C(NCC1CCCO1)c1ccc2c(=O)n(Cc3cccc(Br)c3)c(=S)[nH]c2c1 (stereo not drawn) | -4 | 10 | -4 | -14
CN1CCS/C1=C/C=C1\SC(=S)N(CC(=O)O)C1=O | 1 | i | -101 | -8
CCOc1cc(/C=N/NC(=O)Nc2ccccc2)ccc1O | -4 | -1 | 75* | -1
C/C(=N/NC(=O)CN1CCN(Cc2ccccc2Cl)CC1)c1cccs1 | 1 | / | -2 | 4
CSc1nnc(C)c(=O)n1COC(=O)COc1ccc(Cl)cc1Cl | -10 | -4 | 48* | 0
CCCC[C@H]1C2=C3[C@@H](CC(C(=O)OC)=C[C@@H](C(=O)OC)[C@H]3C(C)(C)C2=O)n2c(=O)n(-c3ccccc3)c(=O)n21 | / | -3 | / | /
Cc1[nH]n(-c2ccccc2)c(=O)c1C=Nc1ccc(S(=O)(=O)N=C(N)N)cc1 | -14 | -10 | -14 | -17
Cc1cc(OCC(=O)c2cccc(C(F)(F)F)c2)n2cnnc2n1 | -4 | 2 | 7 | -8
SMILES | MDM2 E3 inh | Rad51 HR inh | NCF1 inh | TbHK1 inh
COC(=O)C1=C(C)N(CCCC(=O)O)C(=O)NC1c1cccc(Cl)c1Cl (stereo not drawn) | / | -1 | / | /
O=S(=O)(c1ccc(F)cc1)N1CCN=C1SCc1cccnc1 | 8 | 2 | -2 | 2
Cc1cc2cc(C)c(SCC(=O)NCc3ccco3)nc2cc1C | 31* | -3 | -9 | -6
Cc1cc(OCC(=O)Nc2ccc(F)c(F)c2)nc(C(C)C)n1 | 2 | -4 | 165* | 1
Cc1cccc2c1c1ccc3c(c1n2C)C(=O)C=CC3=O | 54* | / | -5 | -7
CCCCOC(=O)CCCN1C(=O)/C(=C2\SC(=S)N(CCCC(=O)OCCCC)C2=O)SC1=S | / | 7 | -20 | -3
O=C(Cn1nnc(-c2ccccc2Cl)n1)N/N=C/c1ccc(-c2cccc(Cl)c2)o1 | / | / | -10 | -20
Cc1ccc(C(=O)N2c3ccccc3CC2C)o1 (stereo not drawn) | -4 | 4 | 41* | -8

Bioassay records: PubChem BioAssay, several laboratories
